Data set [1] has as its target Cytochrome P450 2D6 (Homo sapiens, UniProt P10635). Put plainly: Inhibition of CYP2D6 (unknown origin). The data set is classed as ADME.
The target in data set [2] is Cytochrome P450 3A4 (Homo sapiens, UniProt P08684). Put plainly: Inhibition of […] (unknown origin). It is filed as ADME.
The subject of data set [3] is Plasma. Put plainly: Stability in human plasma. The data set is classed as ADME, cell-free.
A short description of data set [4]: Intrinsic clearance in human. To be noted: in vivo. It is filed as ADME, organism-based.
Data set [5] deals with T1, Metabotropic glutamate receptor 1 (Homo sapiens, UniProt Q13255). As to the kind of experiment: Positive allosteric modulatory activity at human mGlu1 receptor expressed in wild type T-Rex293 cells assessed as increase in glutamate-induced calcium mobilization pre-incubated for 2.5 mins before glutamate stimulation for 1 min. It is filed as functional, cell-based. To be noted: for pEC50: read-out: EC50. A digest of the protocol:
(§1)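 Tetracycline-inducible human mGlu1 WT T-REx-293 cells were induced overnight with 50 ng/mL tetracycline in dialyzed-FBS medium. Cells were loaded with 1.15 μM Fluo-4 AM in HBSS/20 mM HEPES/2.5 mM probenecid for 45 min at 37 °C. Compounds (half-log series in DMSO) were added for 2.5 min, then an EC20 of glutamate for 1 min. Calcium flux was read on Flexstation; ECmax glutamate served as reference. n=3 in triplicate.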
Target sequence in this assay (Q13255 whole entry): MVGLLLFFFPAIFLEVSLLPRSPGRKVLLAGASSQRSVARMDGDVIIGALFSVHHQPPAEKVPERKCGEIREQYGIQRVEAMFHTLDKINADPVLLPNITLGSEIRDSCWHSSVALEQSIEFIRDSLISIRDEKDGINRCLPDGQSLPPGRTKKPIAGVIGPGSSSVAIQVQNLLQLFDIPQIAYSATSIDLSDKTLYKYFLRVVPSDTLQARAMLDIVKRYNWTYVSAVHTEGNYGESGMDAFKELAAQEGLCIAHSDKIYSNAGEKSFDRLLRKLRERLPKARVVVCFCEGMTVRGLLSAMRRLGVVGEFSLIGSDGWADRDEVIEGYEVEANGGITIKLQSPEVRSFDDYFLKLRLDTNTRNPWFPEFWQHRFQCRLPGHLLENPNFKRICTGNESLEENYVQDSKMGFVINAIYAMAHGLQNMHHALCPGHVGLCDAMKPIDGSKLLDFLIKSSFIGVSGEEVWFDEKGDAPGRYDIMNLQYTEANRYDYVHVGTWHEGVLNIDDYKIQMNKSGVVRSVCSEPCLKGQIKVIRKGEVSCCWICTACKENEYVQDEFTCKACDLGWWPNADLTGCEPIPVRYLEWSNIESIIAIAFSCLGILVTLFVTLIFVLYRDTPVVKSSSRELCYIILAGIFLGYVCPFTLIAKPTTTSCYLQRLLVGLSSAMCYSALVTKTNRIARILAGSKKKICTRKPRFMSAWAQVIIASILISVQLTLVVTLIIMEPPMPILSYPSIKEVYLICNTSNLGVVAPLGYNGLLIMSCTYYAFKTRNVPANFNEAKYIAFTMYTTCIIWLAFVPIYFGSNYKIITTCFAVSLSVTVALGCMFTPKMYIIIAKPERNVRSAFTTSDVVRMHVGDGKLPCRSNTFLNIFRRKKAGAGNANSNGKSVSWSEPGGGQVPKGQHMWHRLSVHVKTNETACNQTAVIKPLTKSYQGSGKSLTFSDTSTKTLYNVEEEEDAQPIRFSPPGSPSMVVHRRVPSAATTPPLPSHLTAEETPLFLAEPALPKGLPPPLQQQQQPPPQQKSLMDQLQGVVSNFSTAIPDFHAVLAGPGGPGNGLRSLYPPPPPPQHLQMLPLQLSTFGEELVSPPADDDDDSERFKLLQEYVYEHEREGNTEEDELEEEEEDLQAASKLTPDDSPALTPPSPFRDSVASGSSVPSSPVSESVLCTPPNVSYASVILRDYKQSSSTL

Data set [6] can be described thus: Intrinsic clearance in rat. The settings on record: in vivo. The data set is classed as ADME, organism-based.
Data set [7] has as its system Plasma. As to the kind of experiment: Stability in rat plasma. It is filed as ADME, cell-free.
For data set [8], the target named is Cytochrome P450 2C9 (Homo sapiens, UniProt P11712). As to the kind of experiment: Inhibition of CYP2C9 (unknown origin). The data set is classed as ADME.
The target of data set [9] is T1, Metabotropic glutamate receptor 1. As to the kind of experiment: Positive allosteric modulatory activity at human mGlu1 receptor expressed in wild type T-Rex293 cells assessed as increase in glutamate-induced calcium mobilization pre-incubated for 2.5 mins before glutamate stimulation for 1 min relative to glutamate alone. The data set is classed as functional, cell-based. In outline:
as §1
Target sequence in this assay (Q13255 19-1194 limits assumed): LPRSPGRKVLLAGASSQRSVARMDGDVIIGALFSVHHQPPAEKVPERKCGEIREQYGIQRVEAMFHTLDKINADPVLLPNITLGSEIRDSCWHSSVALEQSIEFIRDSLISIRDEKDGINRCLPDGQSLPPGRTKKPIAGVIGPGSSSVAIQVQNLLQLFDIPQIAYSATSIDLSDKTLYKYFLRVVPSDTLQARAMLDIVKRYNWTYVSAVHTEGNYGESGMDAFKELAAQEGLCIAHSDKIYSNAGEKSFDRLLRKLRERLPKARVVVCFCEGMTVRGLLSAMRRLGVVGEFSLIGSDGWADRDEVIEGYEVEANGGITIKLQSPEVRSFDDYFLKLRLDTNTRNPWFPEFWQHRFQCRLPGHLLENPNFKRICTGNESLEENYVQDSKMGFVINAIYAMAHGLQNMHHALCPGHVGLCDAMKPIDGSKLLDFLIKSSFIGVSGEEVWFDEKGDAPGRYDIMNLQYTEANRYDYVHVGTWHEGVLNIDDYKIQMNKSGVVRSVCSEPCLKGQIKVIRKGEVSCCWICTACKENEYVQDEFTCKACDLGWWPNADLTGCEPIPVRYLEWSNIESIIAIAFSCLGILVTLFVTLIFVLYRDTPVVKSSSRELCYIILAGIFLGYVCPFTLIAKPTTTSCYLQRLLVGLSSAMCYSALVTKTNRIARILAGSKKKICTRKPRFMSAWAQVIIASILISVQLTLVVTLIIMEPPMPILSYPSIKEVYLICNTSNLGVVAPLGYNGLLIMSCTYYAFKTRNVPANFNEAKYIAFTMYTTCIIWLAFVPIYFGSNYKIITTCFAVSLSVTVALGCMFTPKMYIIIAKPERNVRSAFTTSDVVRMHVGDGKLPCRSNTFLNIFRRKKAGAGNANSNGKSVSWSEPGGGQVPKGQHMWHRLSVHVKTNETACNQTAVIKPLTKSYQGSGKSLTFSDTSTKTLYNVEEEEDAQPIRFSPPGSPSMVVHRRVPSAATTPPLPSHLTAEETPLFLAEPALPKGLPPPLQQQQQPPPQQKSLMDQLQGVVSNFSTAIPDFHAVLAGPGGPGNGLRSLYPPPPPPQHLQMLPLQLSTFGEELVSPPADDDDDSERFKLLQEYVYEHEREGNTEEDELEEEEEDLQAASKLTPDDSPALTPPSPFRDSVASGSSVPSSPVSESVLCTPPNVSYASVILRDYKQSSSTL

Data set [10] has as its target T2, Cytochrome P450 1A2 (Homo sapiens, UniProt P05177).
T2 sequence (P05177 whole entry): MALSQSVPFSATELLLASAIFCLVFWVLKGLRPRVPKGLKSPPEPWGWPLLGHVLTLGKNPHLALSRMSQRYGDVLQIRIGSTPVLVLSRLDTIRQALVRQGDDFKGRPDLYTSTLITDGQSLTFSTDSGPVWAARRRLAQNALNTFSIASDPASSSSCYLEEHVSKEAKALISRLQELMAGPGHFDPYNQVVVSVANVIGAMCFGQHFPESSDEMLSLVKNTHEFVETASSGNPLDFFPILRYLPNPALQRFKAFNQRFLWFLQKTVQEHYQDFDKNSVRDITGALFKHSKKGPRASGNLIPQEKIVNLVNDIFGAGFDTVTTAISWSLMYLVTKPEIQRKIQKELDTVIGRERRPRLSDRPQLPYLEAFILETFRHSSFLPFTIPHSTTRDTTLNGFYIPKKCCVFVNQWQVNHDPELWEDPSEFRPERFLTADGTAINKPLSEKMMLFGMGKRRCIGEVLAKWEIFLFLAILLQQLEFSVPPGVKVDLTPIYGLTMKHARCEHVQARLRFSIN
As to the kind of experiment: Inhibition of CYP1A2 (unknown origin). The data set is classed as ADME.

Data set [11] in a line: Fraction unbound in human plasma. It is filed as ADME, cell-free.
The test system of data set [12] is Liver microsome. Put plainly: Stability in human liver microsomes. It is filed as ADME. On the technique in general: Liver microsomes are vesicles of endoplasmic reticulum, rich in cytochrome P450 enzymes.
Data set [13] concerns Brain. As to the kind of experiment: Drug uptake in rat brain. The settings on record: in vivo. It is filed as ADME, tissue-based.
Data set [14] is described as follows: Mean residence time in rat. The data set is classed as ADME, organism-based. The settings on record: in vivo.
Data set [15] concerns Liver microsome. As to the kind of experiment: Stability in rat liver microsomes. It is filed as ADME.
The species entered for data set [16] is Rattus norvegicus. Put plainly: Volume of distribution in rat. It is filed as ADME, organism-based. To be noted: in vivo.
For data set [17], the target named is Metabotropic glutamate receptor 4 (Homo sapiens, UniProt Q14833). As to the kind of experiment: Positive allosteric modulatory activity at human mGlu4 receptor expressed in wild type T-Rex293 cells assessed as increase in glutamate-induced calcium mobilization pre-incubated for 2.5 mins before glutamate stimulation for 1 min. It is filed as functional, cell-based. In general terms: Calcium flux is commonly read through the fluorescence of an indicator in the cells.

Data set [18] concerns Plasma. As to the kind of experiment: Drug uptake in rat plasma. The data set is classed as ADME.
The species entered for data set [19] is Rattus norvegicus. Put plainly: Half life in rat. The data set is classed as ADME, organism-based. The settings on record: in vivo.
Data set [20] in a line: Protein binding in rat brain. To be noted: read-out: PB. The data set is classed as ADME, tissue-based.
The nature of data set [21]: Ratio of drug level in brain to plasma in rat. It is filed as ADME.
The nature of data set [22]: Plasma protein binding in human. It is filed as ADME, cell-free.

Results on two molecules are retold here after ChEMBL document CHEMBL3785002, “Lead optimization of the VU0486321 series of mGlu1 PAMs. Part 3. Engineering plasma stability by discovery and optimization of isoindolinone analogs” (Bioorg Med Chem Lett, 2016).

Molecules are shown by their SMILES. pEC50, pIC50: −log10 of the molar value.

Chain of Cytochrome P450 2C9 (P11712 whole entry): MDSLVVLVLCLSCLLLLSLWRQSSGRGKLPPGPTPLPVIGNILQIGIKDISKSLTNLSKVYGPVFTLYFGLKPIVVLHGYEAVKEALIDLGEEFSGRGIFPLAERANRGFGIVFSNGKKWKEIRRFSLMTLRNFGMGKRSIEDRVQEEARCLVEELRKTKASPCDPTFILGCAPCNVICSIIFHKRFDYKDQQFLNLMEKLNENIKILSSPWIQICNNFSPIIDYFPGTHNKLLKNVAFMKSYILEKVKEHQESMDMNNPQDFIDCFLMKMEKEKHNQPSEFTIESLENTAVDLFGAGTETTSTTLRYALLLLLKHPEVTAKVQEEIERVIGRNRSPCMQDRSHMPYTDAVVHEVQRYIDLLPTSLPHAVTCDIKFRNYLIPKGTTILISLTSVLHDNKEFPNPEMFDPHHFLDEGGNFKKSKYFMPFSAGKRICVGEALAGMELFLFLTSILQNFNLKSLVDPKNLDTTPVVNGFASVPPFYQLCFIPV
Chain of Cytochrome P450 3A4 (P08684 whole entry): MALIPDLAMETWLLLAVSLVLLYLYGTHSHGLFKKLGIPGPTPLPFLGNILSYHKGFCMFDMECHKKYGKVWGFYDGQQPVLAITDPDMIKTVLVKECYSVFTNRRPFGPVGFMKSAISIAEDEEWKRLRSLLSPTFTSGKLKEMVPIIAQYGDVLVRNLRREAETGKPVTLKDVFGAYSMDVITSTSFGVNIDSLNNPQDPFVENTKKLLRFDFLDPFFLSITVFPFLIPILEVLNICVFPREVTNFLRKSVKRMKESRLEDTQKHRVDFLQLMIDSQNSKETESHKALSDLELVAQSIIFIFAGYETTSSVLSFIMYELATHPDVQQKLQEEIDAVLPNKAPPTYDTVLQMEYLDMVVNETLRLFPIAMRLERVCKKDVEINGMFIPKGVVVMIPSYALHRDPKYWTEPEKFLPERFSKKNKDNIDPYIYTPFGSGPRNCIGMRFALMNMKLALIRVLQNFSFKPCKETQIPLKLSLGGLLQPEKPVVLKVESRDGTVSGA
Chain of Cytochrome P450 2D6 (P10635 whole entry): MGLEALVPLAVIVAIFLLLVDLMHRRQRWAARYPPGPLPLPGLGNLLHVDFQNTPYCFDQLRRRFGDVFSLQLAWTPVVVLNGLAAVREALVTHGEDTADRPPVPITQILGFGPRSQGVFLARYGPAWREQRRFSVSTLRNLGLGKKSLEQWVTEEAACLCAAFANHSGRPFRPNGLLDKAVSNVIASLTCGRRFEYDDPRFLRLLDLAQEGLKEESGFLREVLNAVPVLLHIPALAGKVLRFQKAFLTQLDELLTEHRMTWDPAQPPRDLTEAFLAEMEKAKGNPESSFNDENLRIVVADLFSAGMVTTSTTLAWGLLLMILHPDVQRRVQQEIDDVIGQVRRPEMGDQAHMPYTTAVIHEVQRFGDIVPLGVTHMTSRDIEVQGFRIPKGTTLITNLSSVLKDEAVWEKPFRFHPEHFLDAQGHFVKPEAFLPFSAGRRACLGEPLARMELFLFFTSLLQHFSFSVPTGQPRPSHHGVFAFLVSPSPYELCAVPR
Chain of Metabotropic glutamate receptor 4 (Q14833 whole entry): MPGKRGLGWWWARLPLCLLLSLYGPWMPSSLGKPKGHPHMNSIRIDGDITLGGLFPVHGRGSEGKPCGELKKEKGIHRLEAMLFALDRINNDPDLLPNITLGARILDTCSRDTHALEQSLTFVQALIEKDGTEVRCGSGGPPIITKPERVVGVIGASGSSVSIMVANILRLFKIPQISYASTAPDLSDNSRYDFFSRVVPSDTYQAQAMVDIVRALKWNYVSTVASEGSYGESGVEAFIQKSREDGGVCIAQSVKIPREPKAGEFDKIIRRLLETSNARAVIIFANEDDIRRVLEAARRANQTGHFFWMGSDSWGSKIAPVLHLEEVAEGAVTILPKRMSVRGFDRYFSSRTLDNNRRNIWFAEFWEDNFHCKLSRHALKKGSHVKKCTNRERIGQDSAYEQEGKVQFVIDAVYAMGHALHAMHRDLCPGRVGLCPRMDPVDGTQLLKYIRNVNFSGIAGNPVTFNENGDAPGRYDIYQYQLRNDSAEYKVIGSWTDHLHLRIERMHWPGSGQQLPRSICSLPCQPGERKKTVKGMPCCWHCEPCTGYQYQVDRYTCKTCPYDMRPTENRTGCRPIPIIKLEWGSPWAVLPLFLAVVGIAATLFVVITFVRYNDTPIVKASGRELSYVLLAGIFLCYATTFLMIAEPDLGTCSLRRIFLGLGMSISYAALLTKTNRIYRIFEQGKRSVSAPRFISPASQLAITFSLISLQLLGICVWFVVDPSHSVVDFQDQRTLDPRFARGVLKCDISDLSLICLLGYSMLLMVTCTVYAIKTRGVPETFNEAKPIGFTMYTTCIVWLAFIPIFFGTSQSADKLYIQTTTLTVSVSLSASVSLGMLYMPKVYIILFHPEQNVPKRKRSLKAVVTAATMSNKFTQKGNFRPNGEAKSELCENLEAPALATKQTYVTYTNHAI

A word on the pEC50: it is −log10 of the EC50, conventionally taken in molar units. With `Cc1ccoc1C(=O)Nc1ccc(N2C(=O)Cc3ccccc3C2=O)c(Cl)c1`, the “inhibition (INH)” value in [1] (human), in data set [2] (human), in data set [8] (human) and in [10] (human) was “Not Active” in each case. For the same molecule, the Stability result in data set [3] and in [7] was “Unstable” throughout. In addition, the CLhep predicted is 13.5 mL/min/kg in data set [4] and 54 mL/min/kg in [6]. For the same molecule, the pEC50 in data set [5] was 6.62. In data set [5] (read-out: pEC50 (converted)), the EC50 is 224 nM. Further, the %max in data set [9] is 105%.

The pIC50 is the negative decadic logarithm of the IC50, by convention in mol/L. As a reminder, the MRT is a mean duration of stay, worked out from the concentration-time curve. Broadly, the Vd is the apparent volume that relates the amount in the body to the concentration in plasma or blood. A low value points to little distribution into tissue. On to `Cc1ccoc1C(=O)Nc1ccc(N2Cc3c(Cl)cccc3C2=O)c(Cl)c1`, for which the fraction unbound in [11] and in [20] was below 0.01 in each case. In addition, the negative logarithm of the IC50 (pIC50) in data set [1], in data set [2], in [8] and in [10] was below 4.52 each time. Also, the Stability result in data set [12] and in data set [15] was “Stable” throughout. In data set [13], this molecule came in with a Druguptake/dose of 269 nM. In [14], this molecule showed an MRT of 5.03 h. Also, the pEC50 in data set [5] is 6.68; in data set [17] it was below 5.00. The %max in data set [9] stood at 88%. In addition, the Vd in data set [16] was found to be 3.36 L/kg. In [18], this molecule returned a Cp/dose of 193 nM. For the same molecule, in [19], the t1/2 stood at 1.55 h. Moreover, the BPR in [21] is 1.36. In data set [22], the PPB is given as above 99%.
